Fewer inactive variants are shown than the library holds.

B1: tRNA (parent)
chain: GUUCCGUUGGCGUAAUGGUAACGCGUCUCCCUCCUAAGGAGAAGACUGCGGGUUCGAGUCCCGUACGGAACG

Variants of B1 are the subject of the series. Kind of series: yeast fitness relative to wild type (ratio to wild type); higher = fitter; tRNA-Arg(CCU), competitive growth, 37 C, YPD. Put shortly:
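Start and end populations of a pooled competition were compared by 100-nucleotide paired-end sequencing of gene amplicons. The Saccharomyces cerevisiae strains carried tRNA-Arg(CCU) gene variants at the native genomic locus, synthesised with a 3% per-site mutation rate at 69 sites, and competed in YPD at 37°C for 24 hours in six parallel replicates. Darwinian fitness relative to wild type was based on the change in genotype frequencies. Genotypes required ≥ 100 starting reads, and estimates < 0.5 were set to 0.5.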
On to GUUCAGUUGGCGUAAUGGUAACGCGACUCCCUCCUAAGGAGAAGACUGCGGGUUCGAGUCCCGUAAGGAACG [C5A U26A C66A], for which the yeast fitness was ≤ 0.5.

For GUUCCGUUGGCGUAAUGGUAACGCGUCUCCCUCCUAAGGAGAAGACUGCGGGUUCGAGUCCCGUACGGCACG [A69C], the yeast fitness came out at 1.03.

Regarding GUUCCGUUGGCGUAAUGCUAACGCGUCUCCCUCCUACGGAGAAGACUGGGGGUUCGAGUCCCGUACGGAGCG [G18C A37C C49G A70G], the yeast fitness was ≤ 0.5.

GUUCCGUUGGCGUAAUGGUAACGGCUCUCCCUCCAAAGGAGAAGACUGCGGAUUCGAGUCCCGUACGGAACG [C24G G25C U35A G52A]: the yeast fitness was ≤ 0.5.

In the case of GUUCCGUUGGCGUAAUGGUAACGCGUCUCCCUCCUAAGGAGAAAACUGCGGGUUCGACUCCCGUACGGAACG [G44A G58C], the yeast fitness was 0.911.

On to GUUCCGUUGGUGUAAUGGCAACGCGUCUCCCUCCUAAGGAGAAGACUGCGGGUUCGAGUCCCGUACCGAACG [C11U U19C G67C], for which the yeast fitness came out at 0.566.

Take GUUCCGUUGGCGUUAUGGUAACGCGUUUCCCUCCUAAGGAGAAGACUGCGGGUUGGAGUCCCGUACGAAACG [A14U C27U C55G G68A]: the yeast fitness is ≤ 0.5.

With GUUCCGUUGGCGCAUUGGUAACGCGUCUCCCUCCUAAGGAGAAGAAUGCGGGUUCGAGUCCCGUAUGGAACG [U13C A15U C46A C66U], the yeast fitness is ≤ 0.5.

For the variant GUUCCGUUGGCGUAAUGGUAACGCGGCUCCCUCCUAAGGAGAAGUCUGCAGGUUCGAGUCCCGUACGGAACG [U26G A45U G50A], the yeast fitness stood at 0.535.

With GUUACGUUGGCGUAAUGGUAACGCGUCUCCCUCGUAAGGAGAAGACUGCGGGUUCGAGUCCCGUAUGGAACG [C4A C34G C66U], the yeast fitness is 0.576.

Turning to GUUCAGUUGGCGUAAUGGUAACGCGUCUCCCUCCGAAGGAGAAGACCGCGGGUUCGAGUCGCGUACGGAACG [C5A U35G U47C C61G], the yeast fitness was ≤ 0.5.

As to GUUCCGUUGGCGUAAUGGUAACGCGUCUCCCUCCCAAGGGGAAGACUGCGGGUUCGAGUCCCGUACGGAACG [U35C A40G], the yeast fitness was determined as 0.711.

In the case of GUUCCGAUCGCGCAAUGGUAACGCGUCUCCCUCCUAAGGAGAAGACUGCGGGUUCGACUCCCGUCCGGGACG [U7A G9C U13C G58C A65C A69G], the yeast fitness was ≤ 0.5.

Regarding GUUCCGUUGGCGUAAUGGUAACGCGUCUCCGUCCUAAAGAGAAGACUGCGGGUUCGAGUCACAUGCGGAACG [C31G G38A C61A G63A A65G], the yeast fitness is ≤ 0.5.

In the case of GUUCUGUUGGCGUAAUGGUAGCGCGUCUCCCUCCUAAGGAGAACACUGCGGGUUCGUGUCCUGUACGGAACG [C5U A21G G44C A57U C62U], the yeast fitness is ≤ 0.5.

GUUCAGUUGGCGUAAUGGUAACGCGUCUCCCUCCUAAGGAGAAGAGUGAGGGUUCGAGUCCCGUACCGAACG [C5A C46G C49A G67C]: the yeast fitness was ≤ 0.5.

With GUUCCGUUGGCGUAAUGGUAACGCGUCUCCCUCCUAAGGAGAAGAGUGCGGGUACGAGUCCUGUACGGAACG [C46G U54A C62U], the yeast fitness was ≤ 0.5.

Take GUUCCGUUGGCGUGAUGGCAACGCGUCUCCCUCCUAAGGAGAAGACUGCGGGUUCGAGUCCCGUACGGAACG [A14G U19C]: the yeast fitness stood at 0.919.

Consider GUUCCGUUGGCGUCAUGGUAACGCAUCUCCCUCCUAUGGAGGAGACUGCGGGUUCGAGUCCCGUACGGAACG [A14C G25A A37U A42G], for which the yeast fitness was ≤ 0.5.

As for GUUCCGUUGGCGUCAUGGUAACGCGUCUCCCGCCUAAGGAGAAGACCGCGGGUUGGAGUCCCGUACGGAACG [A14C U32G U47C C55G], the yeast fitness was ≤ 0.5.

In the case of GUUCCGUUGGCGUAAUGGUAACGCGUCUCCCUACUCAGGAGAAGAGUGCGGGUUCGAGUCCGGUACGGUACG [C33A A36C C46G C62G A69U], the yeast fitness was ≤ 0.5.

In the case of GUUCGGUUGGCGUAAUGGUAACGCGUCUCCCUCCUAAGGAGAAGACUGCGGGUUCGAGUCACCUACGGAACG [C5G C61A G63C], the yeast fitness is ≤ 0.5.

In the case of GUUCCGUUGGCAUAAUCGUAACGCGUCUCCCUCCUAAGGAGAAGACUGCGGGUUCGAGUCCCGUACGGAACG [G12A G17C], the yeast fitness amounted to 0.661.

Regarding GUUCCGAUGGCGUAAUGGUAACGGGUCUCCCUCCUAAGGAGAAGACUGCGGGUUGGAGUCCCGUACGGAACG [U7A C24G C55G], the yeast fitness was ≤ 0.5.

For the variant GUUCCGUUGGCGUAAUGGUAACGCGUCUCCCUCCUAACGAGAAGUCUGCGGGUUCGAGUCCCGUACGGAACG [G38C A45U], the yeast fitness is 0.599.

Take GUUCCGUUGGCGUAAUGGUAACGCGUCUCCCUCCUAAGGAGAAGACUGCGAGUUCGAGUCCCGCACCGGACG [G51A U64C G67C A69G]: the yeast fitness worked out at 0.854.

Regarding GAUCGGUUGGCGUAAUGGUAACGUGUCUCGCUCCUAAGGAGAAGACUGCGGGUUCGAGUCCCGUACGAAACG [U2A C5G C24U C30G G68A], the yeast fitness is ≤ 0.5.

Consider GUUCCGUUGGCGUAAUGGCAACGCGUCUCCCUCCUAAGGAGAAGACUGCGGGUUCGAGUUCUGUACGGGACG [U19C C60U C62U A69G], for which the yeast fitness was ≤ 0.5.

For GUUCCGUUGGCGUAAUGGUACCGCGUCUCCCUCCUAAGGAGAAGACUGCGGGUUCGUGUCCUGUACGGAACG [A21C A57U C62U], the yeast fitness is ≤ 0.5.

GUUCCGUUGGCGUAAUGGUAACGCGUCUGCAUCCUAAGGAGAACACUGCGGGUUCGAGUCCCGUCCGGAACG [C29G C31A G44C A65C]: the yeast fitness was ≤ 0.5.

Consider GUUCCGUUGGCGUAAUGGUAACGCGUCCCCCUCCUAAGGAGAAGCCUGCGGGUUCGAGUCCCGUACGGAACG [U28C A45C], for which the yeast fitness worked out at 0.993.

Take GUUCCGUUGGCGUAAUGGUAACGCGUCUGCCACCUAAGGAGAAGACUGCGGGUUCGAGUCCAGUACGGAACG [C29G U32A C62A]: the yeast fitness is 0.608.

Regarding GUUCCGCUGCCGUAAUGGUAACGCGUCUCCCUCCUAAGGAGACGACUGCGGGUUCGAGUCCCGUACGGAACG [U7C G10C A43C], the yeast fitness came to 0.549.

On to GUUCCGUUGGCGUAAUGGUAACGCGUGUCCCUCCUAAGGAGAAGACCGCAGGUUCGGGUGCCGUACGGAACG [C27G U47C G50A A57G C60G], for which the yeast fitness turned out to be 0.636.

In the case of GUUCCGUUGGCGUAAUGGUAGCGGGUCUCCCUCCUAUGGAGAAGACUGCGGGUUCGAGUCCCGUACGGAACG [A21G C24G A37U], the yeast fitness came to 0.573.

As to GUUCCGUUGGCGUAAUGGUAACGCGCCUCGCUCAUAAGGAGAAGACUGGAGGUUCGAGUCCCGAACGGAACG [U26C C30G C34A C49G G50A U64A], the yeast fitness was ≤ 0.5.

For the variant GUUGCGUUGGCGUAAUGGUAACGAGUCUCCCUCAUAAGGAGAAGACUGCGGGUUCGAGUCCCGUAAGGAACG [C4G C24A C34A C66A], the yeast fitness is ≤ 0.5.

Source of the values: the RNAGym collection of RNA variant scans (doi:10.1126/science.aae0568).
